One assay concerns the target Cathepsin B (Homo sapiens, UniProt P07858). Briefly: Inhibition of human cathepsin-B using Cbz-Phe-Arg-AMC as substrate by spectrofluorometer analysis.
The target in assay [1] is T1, Procathepsin L (Homo sapiens, UniProt P07711). Kind of assay: Inhibition of human cathepsin L using Cbz-Phe-Arg-AMC as substrate by spectrofluorometer analysis.
Target sequence in this assay (P07711 whole entry): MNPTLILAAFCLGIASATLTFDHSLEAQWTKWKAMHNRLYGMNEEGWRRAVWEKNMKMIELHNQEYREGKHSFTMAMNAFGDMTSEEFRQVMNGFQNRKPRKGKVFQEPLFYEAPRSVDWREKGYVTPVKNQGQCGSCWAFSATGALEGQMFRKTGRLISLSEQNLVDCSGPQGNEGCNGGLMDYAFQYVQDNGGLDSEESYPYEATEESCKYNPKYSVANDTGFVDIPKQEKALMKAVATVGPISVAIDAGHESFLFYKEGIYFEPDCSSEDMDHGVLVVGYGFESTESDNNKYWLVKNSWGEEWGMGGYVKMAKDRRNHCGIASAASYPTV
Assay [2] can be described thus: Inhibition of Plasmodium falciparum Falcipain 2 using Cbz-Phe-Arg-AMC as substrate after 15 mins by spectrofluorometer analysis. An outline of the steps:
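Continuous progress-curve assay in 50 mM sodium acetate pH 5.5 with 10 mM DTT, Cbz-Phe-Arg-AMC as substrate, inhibitors from DMSO stocks. AMC release read (ex 365, em 460 nm) for 15 min at room temperature. kobs from the fit F = A(1−exp(−kobs·t)) + B. Hyperbolic kobs vs [I] gave kinac and KI; linear plots gave k2nd = kobs/[I]. At least two independent runs, each in duplicate.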

In assay [3] the target is T1, Procathepsin L. The conditions noted are these: 5 to 50 uM.
Target sequence in this assay (P07711 114-333 limits assumed): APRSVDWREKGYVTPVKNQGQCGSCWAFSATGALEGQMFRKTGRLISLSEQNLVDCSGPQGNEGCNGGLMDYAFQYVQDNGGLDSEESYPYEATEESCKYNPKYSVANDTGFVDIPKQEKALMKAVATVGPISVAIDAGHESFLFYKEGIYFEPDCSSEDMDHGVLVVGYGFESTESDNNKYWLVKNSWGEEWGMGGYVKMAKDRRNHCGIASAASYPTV
Assay [4] has as its system Plasmodium falciparum. Kind of assay: Antiplasmodial activity against Plasmodium falciparum FCBR. The class given is functional, organism-based. The settings on record: FCBR/Columbia.
Assay [5] concerns Plasmodium falciparum. Briefly: Inhibition of Plasmodium falciparum Falcipain 2 using Cbz-Phe-Arg-AMC as substrate at 100 uM after 15 mins by spectrofluorometer analysis. An outline of the steps: (§1)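 Single-concentration screen at 100 and 30 inhibitor concentration, with an equal amount of DMSO as negative control and E-64 as positive control. AMC release from Cbz-Phe-Arg-AMC was followed fluorimetrically (ex 365, em 460 nm) as continuous increase in fluorescence. Percent inhibition is relative to DMSO. At least two independent measurements, each in duplicate.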

Assay [6] deals with Plasmodium falciparum. Kind of assay: Inhibition of Plasmodium falciparum Falcipain 2 using Cbz-Phe-Arg-AMC as substrate at 30 uM after 15 mins by spectrofluorometer analysis. The method, boiled down: as §1

For orientation: inhibition means the relative decrease from the control value, in per cent. As usually defined, the IC50 is the concentration that inhibits the measured activity by half. A lower IC50 goes with greater potency in that assay.

Calls of active or inactive are those of the source. No cut-off for these calls is given here.

On to `CC(=O)/C=C/CNC(=O)CN1C(=O)[C@@H](CNCC(C)C)N=C(c2ccccc2)c2ccccc21`, for which the Ki on Cathepsin B is over 100 µM; on Procathepsin L [1] (read-out: Ki), over 140 µM; in assay [2], over 100 µM.
On to `CC(=O)/C=C/CNC(=O)CN1C(=O)[C@@H](COC(=O)Nc2ccc(Cl)cc2C(F)(F)F)N=C(c2ccccc2)c2ccccc21`, for which the inhibition entry at Procathepsin L [3] is “tde”. Further, the Ki at Procathepsin L [1] (read-out: Ki(app)) is 8.6 µM.
With `CC(=O)/C=C/CNC(=O)CN1C(=O)[C@@H](COC(=O)Nc2ccc(Cl)cc2C(F)(F)F)N=C(C)c2ccccc21`, in the assay with Plasmodium falciparum [4], the IC50 is over 100 µM. For the same molecule, the Ki at Procathepsin L [1] (read-out: Ki) was 82 µM.
In the case of `CC(=O)/C=C/CNC(=O)CN1C(=O)[C@@H](CN2CCCCC2)N=C(c2ccccc2)c2ccccc21`, the inhibition in the assay with Plasmodium falciparum [5] stood at 80%. In addition, the Ki on Cathepsin B and on Procathepsin L [1] (read-out: Ki) was over 100 µM throughout. In addition, the inhibition entry in the assay on Plasmodium falciparum [6] was “inactive”.
Consider `CC(=O)/C=C/CNC(=O)CN1C(=O)[C@@H](CN2CCOCC2)N=C(c2ccccc2)c2ccccc21`, for which, at Cathepsin B, the Ki was over 100 µM.

For the origin of these results see ChEMBL document CHEMBL1949554, “Peptidomimetics containing a vinyl ketone warhead as falcipain-2 inhibitors” (Eur J Med Chem, 2011).
